According to ChEMBL document CHEMBL1137731, “Cytotoxicity and TOP1-targeting activity of 8- and 9-amino derivatives of 5-butyl- and 5-(2-N,N-dimethylamino)ethyl-5H-dibenzo[c,h][1,6]naphthyridin-6-ones” (Eur J Med Chem, 2009):
pIC50: −log10 of the molar value.

Legend:
Homo sapiens = organism: Homo sapiens; test: Inhibition of human recombinant topoisomerase 1 expressed in Escherichia coli assessed as drug level causing 10% mediated DNA cleavage relative to topotecan
Outline: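 Recombinant human TOP1, expressed in E. coli as a T7-system fusion protein, was incubated with drug and 3′-end-labelled plasmid YepG for 30 min at room temperature. Reactions were stopped with SDS and proteinase K (1 h, 37 °C), alkali-denatured, and run on a neutral agarose gel. The read-out was the concentration giving 10% cleavage, expressed relative to topotecan set at 1.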

RPMI8402 (human) = test: Cytotoxicity against human RPMI8402 cells by MTT method; conditions: RPMI-8402
[1] = Cytotoxicity against human KB3-1 cells by MTT method; assay type: functional, cell-based; conditions: KB 3-1
P388 = test: Cytotoxicity against mouse P388 cells by MTT method; assay type: functional, cell-based
Outline: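 MTT assay with P388 mouse leukaemia cells grown in suspension at 37 °C, 5% CO2, in RPMI with 10% heat-inactivated FBS, 2 mM L-glutamine and penicillin/streptomycin. Cells were exposed continuously to varying drug concentrations for 4 days, with a drug-free control, and MTT was read at day 4. The IC50 came from at least two assays, each in six replicate wells.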

[2] = Cytotoxicity against multidrug resistant human KBH5.0 cells overexpressing BCRP by MTT method; assay type: functional, cell-based; conditions: KBH5.0 cell
[3] = Cytotoxicity against multidrug resistant human KBV1 cells overexpressing MDR1 by MTT method; assay type: functional, cell-based; conditions: KB-V1

| Structure (SMILES) | Activity (Homo sapiens) | pIC50 (RPMI8402 (human)) | pIC50 [1] | pIC50 (P388) | pIC50 [2] | pIC50 [3] |
| --- | --- | --- | --- | --- | --- | --- |
| CN(C)CCn1c(=O)c2ccc(N)cc2c2cnc3cc4c(cc3c21)OCO4 | 0.5 | 7.48 | 6.89 | 7.55 | 6.82 | 6.89 |
| CCCCn1c(=O)c2cc(N)ccc2c2cnc3cc4c(cc3c21)OCO4 | > 20 | 5.90 | 5.49 | 6.55 | 5.46 | 5.60 |
| CCCCn1c(=O)c2cc(NC(=O)CN(C)C)ccc2c2cnc3cc4c(cc3c21)OCO4 | > 20 | 6.48 | 5.82 | 6.60 | 5.80 | 5.59 |
| CCCCn1c(=O)c2ccc(N)cc2c2cnc3cc4c(cc3c21)OCO4 | > 20 | 5.46 | 5.24 | 5.22 | 5.46 | 5.60 |
| CCCCn1c(=O)c2ccc([N+](=O)[O-])cc2c2cnc3cc4c(cc3c21)OCO4 | > 10 | 6.32 | 6.51 | 6.15 | 6.44 | 6.07 |
| CN(C)CCNc1ccc2c(c1)c(=O)n(CCN(C)C)c1c3cc4c(cc3ncc21)OCO4 | > 20 | 6.92 | 7.30 | 7.40 | 6.52 | 6.39 |
| CC[C@@]1(O)C(=O)OCc2c1cc1n(c2=O)Cc2cc3ccccc3nc2-1 [CAMPTOTHECIN] | 0.2 | 8.22 |  | 7.85 |  |  |
| CN(C)CCNc1ccc2c(=O)n(CCN(C)C)c3c4cc5c(cc4ncc3c2c1)OCO5 | > 20 | 6.07 | 6.92 | 7.22 | 6.49 | 6.26 |
| CCCCn1c(=O)c2cc(NCCN(C)C)ccc2c2cnc3cc4c(cc3c21)OCO4 | > 20 | 5.80 | 5.77 | 6.11 | 5.77 | 5.49 |
| CN(C)CCn1c(=O)c2ccc([N+](=O)[O-])cc2c2cnc3cc4c(cc3c21)OCO4 | 0.1 | 8.70 | 8.30 | 8.30 | 8.30 | 8.40 |
| CN(C)CCn1c(=O)c2ccc(NC(=O)CN(C)C)cc2c2cnc3cc4c(cc3c21)OCO4 | > 20 | 7.46 | 7.44 | 7.46 | 6.92 | 6.72 |
| CN(C)CCn1c(=O)c2cc([N+](=O)[O-])ccc2c2cnc3cc4c(cc3c21)OCO4 | 0.2 | 8.30 | 7.59 | 8.05 | 7.60 | 7.60 |
| CN(C)CCn1c(=O)c2cc(NC(=O)CN(C)C)ccc2c2cnc3cc4c(cc3c21)OCO4 | > 20 | 6.92 | 6.74 | 7.00 | 6.62 | 6.22 |
| CCCCn1c(=O)c2ccc(NC(=O)CN(C)C)cc2c2cnc3cc4c(cc3c21)OCO4 | > 20 | 6.52 | 6.05 | 6.22 | 5.72 | 5.70 |
| CC[C@@]1(O)C(=O)OCc2c1cc1n(c2=O)Cc2cc3c(CN(C)C)c(O)ccc3nc2-1 [TOPOTECAN] |  | 7.68 | 7.40 | 7.35 | 6.36 | 6.36 |
| CCCCn1c(=O)c2ccc(NCCN(C)C)cc2c2cnc3cc4c(cc3c21)OCO4 | > 20 | 5.74 | 5.52 | 5.74 | 5.46 | 5.35 |
| CN(C)CCn1c(=O)c2cc(N)ccc2c2cnc3cc4c(cc3c21)OCO4 | 8 | 7.05 | 6.64 | 7.40 | 6.48 | 6.55 |
| CCCCn1c(=O)c2cc([N+](=O)[O-])ccc2c2cnc3cc4c(cc3c21)OCO4 | > 10 | 5.62 | 6.40 | 6.82 | 6.30 | 6.52 |
